Records with an inconclusive call do not appear. Active and inactive are the calls of the source.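 Rule for the calls, unless noted: active = growth inhibition above 25% in both replicates, a cutoff set 3 SD above the mean; inconclusive = above 25% in only one replicate; inactive = the rest.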
Assays:
[1] = S. cerevisiae growth inhibition in permissive medium (OD615), pilot counter-assay for S. cerevisiae lifespan shortening project, permissive growth control (AID 705); settings: OD615, 24 h, at 10 µM, active compounds read high
Summary of the method: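 System – S. cerevisiae with engineered DeaD lifespan system · Buffer or medium – SC raffinose/galactose permissive medium · Schedule – cells pre-grown 4 h, then 24 h compound exposure, 30 °C humidified · Technique – culture turbidity as optical density at 615 nm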

[2] = S. cerevisiae growth inhibition in restrictive medium, OD615, pilot screen, restrictive growth control, yeast lifespan reduction project (AID 706;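 active = growth inhibition above a set limit, 3 SD over mean compound inhibition, in both replicates, cut at about 43% in these data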;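 note: modified DeaD lifespan yeast strain shifted to restrictive glucose medium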); settings: OD615, 48 h, at 10 µM, active compounds read high
Summary of the method: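 Material: engineered S. cerevisiae DeaD strain / Medium: glucose-based CSMM-D restrictive medium / Compound: single dose of 10 µM compound final, 0.25% DMSO / Timing: 4 h pre-incubation, 48 h exposure at 30 °C / Technique: OD615 absorbance reading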

[3] = doxorubicin toxicity protection in MRP-1 cells – H69AR cells, CellTiter-Glo, duplicate, MRP-1 activator project, pilot screen (AID 807;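 active = viability increase at or above a cutoff of the median across tested compounds plus 3 SD, cut at about 8.5% in these data, passing the limit was not always enough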;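 note: compound pretreatment 18-22 h then 72 h combined with doxorubicin; 0% = doxorubicin alone and 100% = vehicle without doxorubicin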); settings: H69AR viability with doxorubicin, CellTiter-Glo luminescence; at 10 µM; active compounds read high
[4] = viability of PTEN-null HCT116 cells – cell-based, HCT116 clonal line, CellTiter-Glo, pilot screen (AID 824;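 active = viability at or below 27.92% in each of two runs, the all-compound median minus 4 SD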;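 note: 0% = 20 µM Hyamine control and 100% = vehicle cell control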); settings: HCT116 PTEN-deleted viability, 60 h, at 10 µM, active compounds read low
[5] = RAM pathway blockade in budding yeast – dse1pr::URA3 reporter, 5-FOA selection, pilot screen (AID 869;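 active = inhibition over a set limit, the all-compound mean plus 3 SD, in both replicate runs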;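 note: 0% = DMSO wells with no growth and 100% = 10 µM 1-NA-PP1 with full growth; RAM network block rescues cells from 5-FOA so hits raise OD615 growth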); settings: S. cerevisiae dse1pr::URA3 5-FOA growth, OD615, 2 d; at 10 µM; active compounds read high; strain carries analog-sensitive mutant Cbk1 kinase
[6] = RAM signaling pathway blockade in yeast – S. cerevisiae, Pdr1DBD-CYC8 efflux-inhibited sensitized strain, primary screen (AID 1298;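 active = RAM network inhibition above 8.4% in each of two replicates, 3 SD over the compound average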;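 note: 0% = DMSO untreated cells without growth and 100% = 10 µM 1-NA-PP1 full growth; higher means more yeast growth rescued from 5-FOA killing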); settings: S. cerevisiae cbk1-as DSE1-URA3 strain, 5-FOA growth OD615, 2 d; at 50 µM; active compounds read high

CCCCNc1ncnc2c1cnn2-c1ccccc1
inactive: growth inhibition [1] -4.09% | growth inhibition [2] -11.2% | viability increase [3] -6.48% | viability [4] 32.4% | inhibition [5] 1.83% | RAM network inhibition [6] -0.15%

CCOC(=O)N1CCC(NC(=O)C(CC(C)C)NC(=O)C2CCCCC2)CC1 (centres undefined)
inactive: growth inhibition [1] -6.28% | growth inhibition [2] -1.08% | viability increase [3] -2.08% | viability [4] 100% | inhibition [5] 2.41% | RAM network inhibition [6] 1.8%

O=C1c2ccccc2N2C(=O)c3ccccc3C2N1Cc1ccco1 (centres undefined)
inactive: growth inhibition [1] -9.32% | growth inhibition [2] -5.68% | viability increase [3] -4.74% | viability [4] 85.1% | inhibition [5] 3.68% | RAM network inhibition [6] 3.03%

CCNc1nc2c(c(=O)n(C)c(=O)n2C)n1Cc1ccc(Cl)cc1
inactive: growth inhibition [1] -6.92% | growth inhibition [2] -2.02% | viability increase [3] -2.02% | viability [4] 58.3% | inhibition [5] -0.48% | RAM network inhibition [6] 1.98%

O=C(NCC1CCCO1)C1CCCCN1S(=O)(=O)c1ccc(F)cc1 (centres undefined)
inactive: growth inhibition [1] -2.19% | growth inhibition [2] -9.73% | viability increase [3] -2.13% | viability [4] 102% | inhibition [5] 0.075% | RAM network inhibition [6] 1.44%

CC(Sc1nc2c(c(=O)n(C)c(=O)n2C)n1Cc1cc2c(cc1Cl)OCO2)C(=O)O (centres undefined)
inactive: growth inhibition [1] -10.7% | growth inhibition [2] -5.16% | viability increase [3] -0.64% | viability [4] 99.9% | inhibition [5] 1.83% | RAM network inhibition [6] 1.02%

COc1ccccc1N1CCN(CC(O)COc2ccc3c(C)cc(=O)oc3c2)CC1 (centres undefined)
inactive: growth inhibition [1] -3.12% | growth inhibition [2] -9.43% | viability increase [3] -2.57% | viability [4] 92.3% | inhibition [5] 1.95% | RAM network inhibition [6] 2.88%

Cc1cc(NC(=O)COC(=O)C2CCN(S(=O)(=O)c3ccc(Cl)cc3)CC2)no1
inactive: growth inhibition [1] 4.11% | growth inhibition [2] -2.37% | viability increase [3] -2.01% | viability [4] 98.9% | inhibition [5] 1.19% | RAM network inhibition [6] 1.38%

CCOC(=O)N1CCN(C(=O)CN(c2cccc(C(F)(F)F)c2)S(C)(=O)=O)CC1
inactive: growth inhibition [1] -9.57% | growth inhibition [2] -1.87% | viability increase [3] -4.09% | viability [4] 88.9% | inhibition [5] 0.905% | RAM network inhibition [6] 4.83%

CCCOC(=O)c1ccc(OCC(O)Cn2c(C)nc3ccccc32)cc1 (centres undefined)
inactive: growth inhibition [1] -11.1% | growth inhibition [2] -3.87% | viability increase [3] -1.73% | viability [4] 57.2% | inhibition [5] 0.99% | RAM network inhibition [6] 6.95%

O=C(Cc1c(C(=O)O)[nH]c2ccccc12)Nc1ccc2c(c1)OCO2
inactive: growth inhibition [1] -7.96% | growth inhibition [2] -0.57% | viability increase [3] -2.23% | viability [4] 99.7% | inhibition [5] 0.445% | RAM network inhibition [6] 2.01%

CCOC(=O)COc1cccc2c(=O)n(CC(=O)NCc3ccc4c(c3)OCO4)ccc12
inactive: growth inhibition [1] -18.3% | growth inhibition [2] -15.8% | viability increase [3] -5.67% | inhibition [5] 3.72% | RAM network inhibition [6] 6.61%
active: viability [4] 27.3%

CCCC(C)NC(=O)c1ccc(F)cc1 (centres undefined)
inactive: growth inhibition [1] -11.8% | growth inhibition [2] -7.83% | viability increase [3] -1.81% | viability [4] 99.9% | inhibition [5] 0.66% | RAM network inhibition [6] 1.8%

Cc1ccc(N(CC(=O)Nc2ccc(S(=O)(=O)N3CCOCC3)cc2)S(C)(=O)=O)cc1C
inactive: growth inhibition [1] -6.29% | growth inhibition [2] -5.42% | viability increase [3] -4.96% | viability [4] 84.2% | inhibition [5] 0.84% | RAM network inhibition [6] 2.67%

CC(=O)NCCOC(=O)Nc1ccncc1
inactive: growth inhibition [1] 4.58% | growth inhibition [2] -5.27% | viability increase [3] -0.91% | viability [4] 99.1% | inhibition [5] 1.32% | RAM network inhibition [6] 3.18%

Cc1c(-c2ccco2)[n+](=O)c2c(n1[O-])CCCCC2
inactive: growth inhibition [1] -4.97% | growth inhibition [2] -4.29% | viability increase [3] -1.32% | viability [4] 105% | inhibition [5] 1.32% | RAM network inhibition [6] 8.4%

CCN(CC)C(=O)CSc1nsc(SCC(=O)N(CC)CC)c1C#N
inactive: growth inhibition [1] -9.3% | growth inhibition [2] 6.27% | viability increase [3] -2.27% | viability [4] 95.3% | inhibition [5] 1.22% | RAM network inhibition [6] 6.13%

Cc1oc(-c2ccc(Cl)cc2)nc1CN1CCC(C(=O)N2CCc3ccccc3C2)CC1
active: viability [4] 11.8%
inactive: growth inhibition [1] -4.91% | growth inhibition [2] -16.6% | viability increase [3] -8.22% | inhibition [5] 0.05% | RAM network inhibition [6] 8.38%

CC1=CCC(C(=O)O)C(C(=O)O)C1 (centres undefined)
inactive: growth inhibition [1] -2.08% | growth inhibition [2] -10.3% | viability increase [3] -2.04% | viability [4] 95.7% | inhibition [5] 1.69% | RAM network inhibition [6] 1.34%

Oc1ccc(C=NCC2COc3ccccc3O2)cc1 (centres undefined)
inactive: growth inhibition [1] -7.84% | growth inhibition [2] 2.85% | viability increase [3] -5.39% | viability [4] 85.3% | inhibition [5] 1.54% | RAM network inhibition [6] -2.56%

O=C(O)c1ccc(N2C(=O)CC(Cc3ccccc3)C2=O)cc1 (centres undefined)
inactive: growth inhibition [1] -3.14% | growth inhibition [2] 2.02% | viability increase [3] -1.42% | viability [4] 100% | inhibition [5] -0.025% | RAM network inhibition [6] 0.72%

COC(=O)C1=C(C)N(c2ccc(F)cc2)C(=O)C1
inactive: growth inhibition [1] -6.78% | growth inhibition [2] -12.3% | viability increase [3] -2.11% | viability [4] 93.6% | inhibition [5] 1.19% | RAM network inhibition [6] -0.26%

COCCNC(=O)NC1(C(F)(F)F)Oc2ccc(Cl)cc2O1 (centres undefined)
inactive: growth inhibition [1] -0.985% | growth inhibition [2] -0.285% | viability increase [3] -4.63% | viability [4] 41.9% | inhibition [5] 0.43% | RAM network inhibition [6] 5.07%

Cc1onc(-c2ccccc2)c1C(=O)Nc1ccc2c(C)cc(=O)oc2c1
inactive: growth inhibition [1] -3.97% | growth inhibition [2] -0.655% | viability increase [3] -2.9% | viability [4] 103% | inhibition [5] 3.31% | RAM network inhibition [6] 2.2%

CC1(C)CC(=O)C=C(Nc2cc(-c3ccccc3)[nH]n2)C1
inactive: growth inhibition [1] -9.89% | growth inhibition [2] 3.12% | viability increase [3] -6.97% | viability [4] 93.4% | inhibition [5] -0.355% | RAM network inhibition [6] 2.78%

CCCCS(=O)CC(CS(=O)CCCC)OC(=O)c1ccc(C)cc1 (centres undefined)
inactive: growth inhibition [1] -10.6% | growth inhibition [2] -7.7% | viability increase [3] -1.14% | viability [4] 96.3% | inhibition [5] 1.73% | RAM network inhibition [6] 0.87%

CCOC(=O)c1cc2c(=O)n3ccccc3nc2n(CCOC)c1=NC(=O)c1ccncc1
inactive: growth inhibition [1] -1.34% | growth inhibition [2] -11.8% | viability increase [3] -5.7% | viability [4] 99.6% | inhibition [5] 0.96% | RAM network inhibition [6] 5.99%

C=C1c2ccc(C)cc2NC(=O)N1c1ccccc1
inactive: growth inhibition [1] 3.26% | growth inhibition [2] 8.36% | viability increase [3] -3.76% | viability [4] 94.2% | inhibition [5] 0.375% | RAM network inhibition [6] 0.1%

O=C(CSc1nc2c(c(=O)n1-c1ccc(Br)cc1)SCC2)NCc1ccco1
inactive: growth inhibition [1] -0.48% | growth inhibition [2] -1.07% | viability increase [3] -3.54% | viability [4] 77.4% | inhibition [5] 0.41% | RAM network inhibition [6] 5.24%

Cc1ccc(N2CC(C(=O)OCC(=O)C(C)(C)C)CC2=O)cc1 (centres undefined)
inactive: growth inhibition [1] 7.84% | growth inhibition [2] 8.49% | viability increase [3] -1.06% | viability [4] 101% | inhibition [5] 0.56% | RAM network inhibition [6] 3.64%

COc1cc2[nH]c(=O)n(CCCC(=O)N3CC=C(c4ccccc4)CC3)c(=O)c2cc1OC
inactive: growth inhibition [1] -11.3% | growth inhibition [2] -6.67% | viability increase [3] -4.59% | viability [4] 80.5% | inhibition [5] 0.355% | RAM network inhibition [6] 1.8%

O=C(CNC(=O)c1ccco1)OCc1ccc(Cl)cc1
inactive: growth inhibition [1] -3.76% | growth inhibition [2] 2.92% | viability increase [3] -2.32% | viability [4] 102% | inhibition [5] 0.375% | RAM network inhibition [6] 0.25%

CS(=O)(=O)N(CC(=O)NCc1ccncc1)c1cc(Cl)cc(Cl)c1
inactive: growth inhibition [1] -7.62% | growth inhibition [2] -10.8% | viability increase [3] -2.29% | viability [4] 105% | inhibition [5] 1.33% | RAM network inhibition [6] 0.15%

Cc1c(C(=O)NCc2ccccn2)oc2ccc(S(=O)(=O)N3CCOCC3)cc12
inactive: growth inhibition [1] -0.375% | growth inhibition [2] -7.32% | viability increase [3] -3.28% | viability [4] 94.4% | inhibition [5] 1.13% | RAM network inhibition [6] 0.56%

COc1ccc(OC)c(S(=O)(=O)N2CCCCC2C(=O)N2CCN(c3ccccn3)CC2)c1 (centres undefined)
inactive: growth inhibition [1] 1.82% | growth inhibition [2] -0.22% | viability increase [3] -4.71% | viability [4] 91.8% | inhibition [5] 1.77% | RAM network inhibition [6] 7.83%

O=C(Oc1c(Cl)cc(Cl)c2cccnc12)N1CCCCC1
inactive: growth inhibition [1] -11.5% | growth inhibition [2] -7.42% | viability increase [3] -3.65% | viability [4] 77.5% | inhibition [5] 0.535% | RAM network inhibition [6] -1.03%

O=C(COc1ccccc1)NCCSc1ccccc1
inactive: growth inhibition [1] -10.4% | growth inhibition [2] -5.4% | viability increase [3] -2.23% | viability [4] 97.5% | inhibition [5] 1.55% | RAM network inhibition [6] 0.83%

Cc1ccc(S(=O)(=O)NC(=O)Nn2c(C)nnc2C)cc1
inactive: growth inhibition [1] -8.7% | growth inhibition [2] -6.25% | viability increase [3] -0.15% | viability [4] 102% | inhibition [5] 0.75% | RAM network inhibition [6] 4.31%

CCn1c(C)c2c(C)nnc(C)c2c1C
inactive: growth inhibition [1] -7.03% | growth inhibition [2] -3.61% | viability increase [3] -3.11% | viability [4] 91.5% | inhibition [5] 1.05% | RAM network inhibition [6] -0.52%

Reference: PubChem BioAssay
